According to ChEMBL document CHEMBL1133891, “Substituted 4-phenyl-2-(phenylcarboxamido)-1,3-thiazole derivatives as antagonists for the adenosine A(1) receptor” (Bioorg Med Chem Lett, 2001):
pKi: −log10 of the molar value.

Legend:
Adenosine receptor A1 = target: T1, Adenosine receptor A1 (Rattus norvegicus, UniProt P25099); assay: Displacement of [3H]DPCPX from Adenosine A1 receptor of rat cortical membrane
T1 sequence (P25099 whole entry): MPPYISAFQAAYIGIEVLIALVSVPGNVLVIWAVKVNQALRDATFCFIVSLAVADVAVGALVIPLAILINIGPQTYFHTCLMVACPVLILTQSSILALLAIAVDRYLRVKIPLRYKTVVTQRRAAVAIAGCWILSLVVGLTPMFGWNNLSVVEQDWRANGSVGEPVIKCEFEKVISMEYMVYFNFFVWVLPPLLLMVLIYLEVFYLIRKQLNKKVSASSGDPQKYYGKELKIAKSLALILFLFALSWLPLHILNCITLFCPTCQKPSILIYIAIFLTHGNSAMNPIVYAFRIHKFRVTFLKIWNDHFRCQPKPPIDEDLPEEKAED
Method in brief: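 Competition binding on rat brain cortex membranes, displacing the A1 radioligand [3H]DPCPX. Displacement experiments run without GTP.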

[1] = target: T2, Adenosine receptor A3 (Homo sapiens) (UniProt P0DMS8); assay: Percent displacement of [125I]-AB MECA from human Adenosine A3 receptor expressed in HEK 293 cells at 1 uM; format: cell-based; conditions: HEK293
T2 sequence (whole entry): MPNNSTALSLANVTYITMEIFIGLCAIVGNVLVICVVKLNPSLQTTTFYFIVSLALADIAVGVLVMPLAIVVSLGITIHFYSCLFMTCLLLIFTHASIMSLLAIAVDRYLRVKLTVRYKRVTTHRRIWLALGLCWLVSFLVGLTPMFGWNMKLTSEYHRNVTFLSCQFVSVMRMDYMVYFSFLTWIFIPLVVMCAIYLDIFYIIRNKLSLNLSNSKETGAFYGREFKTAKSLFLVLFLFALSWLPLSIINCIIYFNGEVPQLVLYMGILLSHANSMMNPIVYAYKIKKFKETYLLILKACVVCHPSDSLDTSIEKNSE

[2] = target: Adenosine receptor A2a (Rattus norvegicus) (UniProt P30543); assay: Percent displacement of [3H]ZM-241385 from A2A receptor in rat striatal membrane at 10 uM; format: cell membranes; conditions: Striatum
Adenosine receptor A2a (Rattus norvegicus), sequence (P30543 whole entry): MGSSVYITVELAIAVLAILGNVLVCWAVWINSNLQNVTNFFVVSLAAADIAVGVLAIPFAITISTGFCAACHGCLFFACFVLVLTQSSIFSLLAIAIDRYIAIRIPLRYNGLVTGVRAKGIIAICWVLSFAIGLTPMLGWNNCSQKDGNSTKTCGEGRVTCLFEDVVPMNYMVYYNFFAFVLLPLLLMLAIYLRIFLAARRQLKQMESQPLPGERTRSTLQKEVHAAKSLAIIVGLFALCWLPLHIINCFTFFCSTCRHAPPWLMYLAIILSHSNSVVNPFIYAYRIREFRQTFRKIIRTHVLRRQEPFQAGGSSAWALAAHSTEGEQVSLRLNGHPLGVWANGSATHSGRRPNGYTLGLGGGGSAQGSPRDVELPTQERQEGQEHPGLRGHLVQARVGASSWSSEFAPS

Row | pKi (Adenosine receptor A1) | Displacement [1] [%] | Displacement [2] [%] | Compound
1 | 7.44 | 66 | 13 | Cc1ccc(C(=O)Nc2nc(-c3ccccc3)cs2)cc1
2 | 7.48 | 58 | 14 | O=C(Nc1nc(-c2ccccc2)cs1)c1ccc(Br)cc1
3 | 6.78 | 18 | 0 | O=C(Nc1nc(-c2ccccc2)cs1)c1ccc(C(F)(F)F)cc1
4 | 7.24 | 22 | 17 | O=C(Nc1nc(-c2ccccc2)cs1)c1ccc(Cl)cc1Cl
5 | 7.41 | 42 | 21 | O=C(Nc1nc(-c2ccccc2)cs1)c1ccccc1
6 |  | 27 | 2 | CC(C)(C)c1ccc(C(=O)Nc2nc(-c3ccccc3)cs2)cc1
7 | 7.66 | 35 | 9 | O=C(Nc1nc(-c2ccccc2)cs1)c1ccc([N+](=O)[O-])cc1
8 | 7.74 | 63 | 15 | O=C(Nc1nc(-c2ccccc2)cs1)c1ccc(Cl)cc1
9 | 7.07 | 42 | 3 | O=C(Nc1nc(-c2ccccc2)cs1)c1cccc(Cl)c1
10 | 7.23 | 20 | 6 | O=C(Nc1nc(-c2ccccc2)cs1)c1ccc(Cl)c(Cl)c1
